Source: PubChem BioAssay
A selection: hits, their analogues and other compounds. The true share with any hit is near 1.5%.
ABHD4 inh: ABHD4 (mouse) inhibition, primary FP screen; hit rate 0.54% among 370,000; Q8VD66; inhibition, % at 8.92 µM; purified mABHD4, FP-Rh probe fluorescence polarization;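 active = inhibition exceeding the mean over every tested compound plus 3 SD, cut at about 30% in these data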
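Test system: mouse ABHD4 enzyme, wild type. Reagent: FP-Rh fluorescent activity-based probe, added after compound pre-incubation. Timing: pre-incubation 45 min, probe exposure 60 min, at 25 °C. Technique: FP readout, ex 525 nm / em 598 nm. Benchmarks: high control S159A mutant with DMSO, low control median of compound wells.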
TCR CD3 inh: human TCR-CD3 binding inhibition; TAMRA-labeled TCR probe fluorescence, biochemical; inhibition, % at 9.4 µM; hit rate 0.37% among 360,000; in the data active = inhibition above about 19%;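 also: recombinant mutant TCR 2C K166C tagged with TAMRA read by polarization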
HTRA1 inhibitor: blocks human HTRA1 serine peptidase. recombinant HTRA1, FP-rhodamine activity-based probe, fluorescence polarization. inhibition, % at 5.96 µM. hit rate 0.5% among 340,000. AID 504803; in the data active = inhibition above about 36%
SIAE inh: blocks human sialic acid acetylesterase | Q9HAT2 | hit rate 0.69% among 370,000 | SIAE FP-Rh probe binding, fluorescence polarization | inhibition, % at 9.66 µM;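 active = inhibition above a cutoff: mean of compounds within the control limits plus 3 SD of those, cut at about 17% in these data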
Target sequence (Q9HAT2 whole entry, looked up): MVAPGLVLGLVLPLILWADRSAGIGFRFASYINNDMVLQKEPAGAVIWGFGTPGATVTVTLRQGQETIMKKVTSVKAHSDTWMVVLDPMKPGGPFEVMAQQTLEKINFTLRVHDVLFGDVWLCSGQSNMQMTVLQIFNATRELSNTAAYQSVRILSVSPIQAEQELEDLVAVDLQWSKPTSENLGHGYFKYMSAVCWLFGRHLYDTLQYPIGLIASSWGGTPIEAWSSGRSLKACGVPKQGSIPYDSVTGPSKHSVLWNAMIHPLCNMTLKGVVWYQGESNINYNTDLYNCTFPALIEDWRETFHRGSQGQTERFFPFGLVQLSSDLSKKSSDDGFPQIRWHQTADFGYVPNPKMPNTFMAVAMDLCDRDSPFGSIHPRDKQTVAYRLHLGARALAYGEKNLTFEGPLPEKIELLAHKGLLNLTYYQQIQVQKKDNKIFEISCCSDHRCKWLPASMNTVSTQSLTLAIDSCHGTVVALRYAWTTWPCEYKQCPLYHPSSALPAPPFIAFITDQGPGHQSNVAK
DAGLB inh: blocks human DAGLB lipase activity. HEK293T DAGLB membrane lysate, EnzChek fluorogenic substrate. inhibition, % at 5.17 µM. Q8NCG7. hit rate 0.059% among 340,000; in the data active = inhibition above about 34%
mABHD4 conf: ABHD4 (mouse) inhibition, FP confirmation. shares compounds with ABHD4 inh. purified mABHD4, FP-Rh probe fluorescence polarization. inhibition, % at 8.92 µM. hit rate 55% among 1,800. AID 720658;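 active = mean inhibition across replicates above the hit cutoff set in the primary screen, cut at about 30% in these data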
SIAE confirm: confirmation of human SIAE inhibitors; SIAE FP-Rh activity-based probe, fluorescence polarization; inhibition, % at 9.66 µM; AID 1117263; shares compounds with SIAE inh; hit rate 13% among 2,300;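 active = mean inhibition of the replicates above the hit cutoff set in the primary screen, cut at about 17% in these data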;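 also: inhibitors lower polarization as more probe stays unbound to SIAE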
Numbers stand for hits; . = inactive; / = no result given.

SMILES	ABHD4 inh	TCR CD3 inh	HTRA1 inhibitor	SIAE inh	DAGLB inh	mABHD4 conf	others
Cc1ccc(S(=O)(=O)/N=C2/NC(=O)/C(=C\c3ccco3)S2)cc1	31.8	.	.	.	.	.
COc1ccc(NC(=O)CN(C)S(=O)(=O)c2ccc3[nH]c(=O)oc3c2)cc1	.	.	.	.	.	/
COc1cc(/C=N/Nc2cccc3cccnc23)cc(OC)c1O	31.6	.	.	.	.	32.7
C[C@H](CO)N1C[C@H](C)[C@@H](CN(C)C(=O)Nc2ccccc2)OCc2cn(nn2)CCCC1=O	.	.	/	.	/	/
CC(C)CC1O[C@@H](C)[C@@H]2CN3CCc4c([nH]c5ccccc45)[C@@H]3C[C@@H]2N1C (some centres not stated)	.	.	/	.	/	/
O=C(O)c1cccc2c1-c1ccccc1/C2=N\Nc1ccccc1	38.0	.	.	.	.	.
COc1c(OC(C)=O)ccc(/C=C/c2ccc3cccc(OC)c3n2)c1[N+](=O)[O-]	.	.	.	.	.	/
COc1ccc(S(=O)(=O)N/N=C(/C)c2ccncc2)c(OC)c1	71.4	.	.	.	.	.
Cc1ccccc1C(=O)N[C@H](C(=O)N1CCC[C@H]1C(=O)NCCc1ccccc1Cl)C(C)C	.	.	/	.	/	/
COC(=O)c1c(C)[nH]c(O)c1C=Nc1ccc(C(C)C)cc1	.	.	.	.	.	/
COc1cc(/C=N/NC(=O)c2ccc(-c3ccccc3)cc2)cc(OC)c1OC	.	.	.	.	.	/
O=[N+]([O-])c1ccc(NN=Cc2cccc([N+](=O)[O-])c2)cc1	.	.	.	.	.	/
O=C1C2C(C(=O)N1/N=C/c1cc([N+](=O)[O-])c(O)cc1O)C1C=CC2C12CC2 (configuration not stated)	30.8	.	.	.	.	.
O=Cc1cc(N=Nc2cccc(C(=O)O)c2)ccc1O	.	.	.	.	.	/
O=C(O)c1cc(NN=C2c3ccccc3-c3ccccc32)ccc1Cl	38.9	.	.	.	.	44.8
C(=C\c1ccccc1)/C=N/Nc1nc2ccccc2[nH]1	31.9	.	.	22.4	.	33.3	SIAE confirm=18.2
CCCCCCn1c(=O)[nH]c2nc3cc(N)ccc3nc2c1=O	49.8	.	/	18.1	/	40.2	SIAE confirm=.
CCCCCCCCN1C(=O)[C@@H](CC(=O)N2CCSCC2)C[C@@]2(C(=O)OC)C1=C[C@H](C(C)(C)C)O[C@@H]2C	.	.	/	.	/	/
C#CCNC(=O)C[C@H]1C[C@@]2(C(=O)OC)C(=C[C@H](C(C)C)O[C@@H]2C2CC2)N(CCc2ccc(OC)c(OC)c2)C1=O	.	/	/	.	/	/
O=[N+]([O-])c1ccc(C=NNc2ccc(S(=O)(=O)O)cc2)cc1	33.4	.	.	.	.	50.2
CNC[C@@H](CC1CCCCC1)NC[C@H](CC(C)C)NCCc1cccc(C(F)(F)F)c1	31.1	.	.	.	.	51.5
C#CCNC(=O)c1cc2cccnc2nc1N	.	.	/	.	/	/
CN(C)c1ccc(NC(=S)Nc2ccc3c(c2)c(=O)n(C)n3-c2ccc(C(C)(C)C)cc2)cc1	30.8	.	/	19.9	/	44.9	SIAE confirm=.
CCOC(=O)C1(C)C=C(Nc2ccc(OC)cc2)C(=O)N1c1ccc(OC)cc1 (configuration not stated)	.	.	.	.	.	/
CCc1cc(/C(Cc2cscn2)=N\O)c(O)cc1O	.	.	.	.	.	/
SMILES	ABHD4 inh	TCR CD3 inh	HTRA1 inhibitor	SIAE inh	DAGLB inh	mABHD4 conf	others
COC(=O)c1cc2c(c3c4cc(F)ccc4n(S(=O)(=O)c4cccc(C)c4)c13)C(=O)N(C)C2	.	.	/	.	/	/
Cc1ccc2[nH]c3c(NCc4ccccc4)ncnc3c2c1	41.2	.	/	24.1	/	.
Cc1cccc(C=Nc2ccc3c4c(cccc24)CC3)c1O	33.5	.	.	20.6	.	.	SIAE confirm=.
CS(=O)(=O)N1C[C@]2(c3ccccc3)CC1Cc1ccccc12	.	/	/	.	/	/
O=C(O)c1ccc2c(c1)C1C=CCC1C(c1ccncc1)N2 (configuration not stated)	.	.	.	.	.	/
Cc1cc(N2CCN(C(=O)OC(C)(C)C)C[C@@H]2C)ccc1N1C[C@@H](C)O[C@@H](C)C1	.	.	/	.	/	/
CN(C)c1ccc2cc(S(=O)(=O)O)cc(O)c2c1	77.5	.	.	.	.	54.3
CC(=O)Nc1ccc(S(=O)(=O)/N=C2/NC(=O)/C(=C\c3ccco3)S2)cc1	.	.	.	.	.	/
C=C(C)CN(CC)c1nc(N)c2c(N)nc3c(c2c1C#N)CC(=O)N3C12CC3CC(CC(C3)C1)C2	35.6	.	.	.	.	.
CN(C)c1ccc(C=c2c3ccccc3n3c2cc(-c2ccccc2)[n+]3C)cc1	.	.	.	.	.	/
COc1cc2c(c3c1c(=O)c1ccccc1n3C)C=CC(C)(C)O2	.	.	/	.	/	/
O=[N+]([O-])c1cc(C(F)(F)F)ccc1NC1CCN(Cc2ccccc2)C1 (configuration not stated)	.	.	.	.	.	/
Cc1cc(=O)oc2c(O)c(O)ccc12	29.6	.	.	.	.	.
COC(=O)c1c(Cl)c2n3ccccc3c(C)c(-c3ccccc3)c-2c1C(=O)OC	43.6	.	.	20.6	.	.	SIAE confirm=.
COc1ccc(/C=N/NC(=O)c2cc3cc(OC)c(OC)cc3[nH]2)cc1	.	.	.	.	.	/
CCC(=O)Nc1cc(OC)c(NC(=S)Nc2ccccc2CC)cc1OC	42.6	.	.	.	.	.
CC(C)N1C(=O)CC(Nc2ccc(N3CCOCC3)cc2)C1=O (configuration not stated)	32.6	.	.	20.7	.	42.5	SIAE confirm=.
Cc1cc(C)n(CC(=O)Nc2ccc3c(c2)OCO3)c(=O)c1C#N	31.0	.	.	.	.	.
COC(=O)c1ccc(NCc2c(O)ccc(O)c2Br)cc1Cl	30.6	.	.	.	.	37.3
CCCCCCSc1ccc(-c2nc3ccccn3c2NCCCC)cc1	43.9	.	.	.	.	50.2
CCCCNc1ccc2c3c(cccc13)C(=O)N(CCCC)C2=O	52.1	.	.	19.3	.	68.2	SIAE confirm=18.1
Cc1c(Cc2ccccc2)c(=O)oc2c(O)c(O)ccc12	35.4	.	/	.	/	88.8
O=[N+]([O-])c1cccc(C=NNc2ccc3ccccc3n2)c1O	36.8	.	.	17.2	.	37.4	SIAE confirm=.
COc1cccc(CNc2cccc3cccnc23)c1O	34.1	.	.	.	.	.
Cc1cccc(C)c1-n1nnnc1C1c2ccccc2OCC(=O)N1Cc1ccc(F)cc1 (configuration not stated)	.	/	/	.	/	/
